In article PMC6172068 (Cancer Science, 2018):
Marks after values point to notes of the source that are not given here.

Assay: Safety and tolerability
Type: in vivo, Japanese patients
How it was run: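 In this open-label study, once-daily oral dosing escalated 20–300 mg/d by Bayesian continual reassessment. DLTs were judged from Cycles 0 and 1, and MTD/RD came from the posterior mean DLT rate plus investigator assessment. Treatment-emergent AEs were graded by NCI-CTCAE v4.0 for seriousness, duration and relatedness. The safety analysis set comprised all patients given ≥1 dose.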

CCc1nc(C(N)=O)c(Nc2ccc(N3CCC(N4CCN(C)CC4)CC3)c(OC)c2)nc1NC1CCOCC1 [gilteritinib]
4 (100%) n (%): Any AE (40 mg (n = 4)) | Any AE (80 mg (n = 4)) | Any AE (120 mg (n = 4)) | Drug-related AE (120 mg (n = 4))
1 (11.1%) n (%): Drug-related AEs leading to discontinuation of the study drug (200 mg (n = 9)) | Serious AE: Bronchopulmonary aspergillosis (200 mg (n = 9)) | Serious AE: Cardiomyopathy (200 mg (n = 9)) | Serious AE: Febrile neutropenia (200 mg (n = 9)) | Serious AE: Increased level of fibrin degradation products (200 mg (n = 9)) | Serious AE: Subdural hematoma (200 mg (n = 9))
6 (25%) n (%): Diarrhea (Grade 1-2, N = 24) | Elevated blood creatine phosphokinase (Grade 1-2, N = 24)
3 (12.5%) n (%): Cough (Grade 1-2, N = 24) | Pleural effusion (Grade 1-2, N = 24) | Rash (Grade 1-2, N = 24) | Somnolence (Grade 1-2, N = 24)
5 (55.6%) n (%): Serious AEs (200 mg (n = 9))
1 (4.2%) n (%): Bone pain (Grade 1-2, N = 24) | Disseminated intravascular coagulation (Grade 1-2, N = 24) | ECG prolonged QT interval (Grade 1-2, N = 24) | Increased amylase (Grade 1-2, N = 24) | Lung infection (Grade 1-2, N = 24) | Pneumonia (Grade 1-2, N = 24) | Sepsis (Grade 1-2, N = 24)
9 (37.5%) n (%): Elevated liver enzymes (ALT, AST, and alkaline phosphatase) (Grade 1-2, N = 24)
1 (25%) ^a n (%): Deaths (80 mg (n = 4), cause of death considered related to the study drug)
0 n (%): AEs leading to discontinuation of the study drug (20 mg (n = 1)) | Deaths (20 mg (n = 1)) | Drug-related AEs leading to discontinuation of the study drug (20 mg (n = 1)) | Drug-related grade ≥3 AEs (20 mg (n = 1)) | Drug-related serious AEs (20 mg (n = 1)) | Serious AE: Acute cholangitis (20 mg (n = 1)) | Serious AE: Bronchopneumonia (20 mg (n = 1)) | Serious AE: Bronchopulmonary aspergillosis (20 mg (n = 1)) | Serious AE: Cardiomyopathy (20 mg (n = 1)) | Serious AE: Device-related infection (20 mg (n = 1)) | Serious AE: Edema (20 mg (n = 1)) | Serious AE: Febrile neutropenia (20 mg (n = 1)) | Serious AE: Increased level of fibrin degradation products (20 mg (n = 1)) | Serious AE: Pneumonia (20 mg (n = 1)) | Serious AE: Sepsis (20 mg (n = 1)) | Serious AE: Subdural hematoma (20 mg (n = 1)) | Serious AEs (20 mg (n = 1)) | Deaths (40 mg (n = 4)) | Serious AE: Acute cholangitis (40 mg (n = 4)) | Serious AE: Bronchopneumonia (40 mg (n = 4)) | Serious AE: Bronchopulmonary aspergillosis (40 mg (n = 4)) | Serious AE: Cardiomyopathy (40 mg (n = 4)) | Serious AE: Febrile neutropenia (40 mg (n = 4)) | Serious AE: Increased level of fibrin degradation products (40 mg (n = 4)) | Serious AE: Sepsis (40 mg (n = 4)) | Serious AE: Subdural hematoma (40 mg (n = 4)) | Serious AE: Bronchopulmonary aspergillosis (80 mg (n = 4)) | Serious AE: Cardiomyopathy (80 mg (n = 4)) | Serious AE: Device-related infection (80 mg (n = 4)) | Serious AE: Edema (80 mg (n = 4)) | Serious AE: Febrile neutropenia (80 mg (n = 4)) | Serious AE: Increased level of fibrin degradation products (80 mg (n = 4)) | Serious AE: Pneumonia (80 mg (n = 4)) | AEs leading to discontinuation of the study drug (120 mg (n = 4)) | Deaths (120 mg (n = 4)) | Drug-related AEs leading to discontinuation of the study drug (120 mg (n = 4)) | Drug-related serious AEs (120 mg (n = 4)) | Serious AE: Acute cholangitis (120 mg (n = 4)) | Serious AE: Bronchopneumonia (120 mg (n = 4)) | Serious AE: Bronchopulmonary aspergillosis (120 mg (n = 4)) | Serious AE: Cardiomyopathy (120 mg (n = 4)) | Serious AE: Device-related infection (120 mg (n = 4)) | Serious AE: Edema (120 mg (n = 4)) | Serious AE: Febrile neutropenia (120 mg (n = 4)) | Serious AE: Increased level of fibrin degradation products (120 mg (n = 4)) | Serious AE: Pneumonia (120 mg (n = 4)) | Serious AE: Sepsis (120 mg (n = 4)) | Serious AE: Subdural hematoma (120 mg (n = 4)) | Serious AEs (120 mg (n = 4)) | Deaths (200 mg (n = 9)) | Serious AE: Acute cholangitis (200 mg (n = 9)) | Serious AE: Bronchopneumonia (200 mg (n = 9)) | Serious AE: Device-related infection (200 mg (n = 9)) | Serious AE: Edema (200 mg (n = 9)) | Serious AE: Pneumonia (200 mg (n = 9)) | Serious AE: Sepsis (200 mg (n = 9)) | Deaths (300 mg (n = 2)) | Drug-related serious AEs (300 mg (n = 2)) | Serious AE: Acute cholangitis (300 mg (n = 2)) | Serious AE: Bronchopneumonia (300 mg (n = 2)) | Serious AE: Bronchopulmonary aspergillosis (300 mg (n = 2)) | Serious AE: Cardiomyopathy (300 mg (n = 2)) | Serious AE: Device-related infection (300 mg (n = 2)) | Serious AE: Edema (300 mg (n = 2)) | Serious AE: Febrile neutropenia (300 mg (n = 2)) | Serious AE: Increased level of fibrin degradation products (300 mg (n = 2)) | Serious AE: Pneumonia (300 mg (n = 2)) | Serious AE: Sepsis (300 mg (n = 2)) | Serious AE: Subdural hematoma (300 mg (n = 2)) | Serious AEs (300 mg (n = 2)) | Anemia (Grade 1-2, N = 24)
1 (25%) n (%): AEs leading to discontinuation of the study drug (40 mg (n = 4)) | Drug-related AEs leading to discontinuation of the study drug (40 mg (n = 4)) | Drug-related grade ≥3 AEs (40 mg (n = 4)) | Drug-related serious AEs (40 mg (n = 4)) | Serious AE: Device-related infection (40 mg (n = 4)) | Serious AE: Edema (40 mg (n = 4)) | Serious AE: Pneumonia (40 mg (n = 4)) | Serious AEs (40 mg (n = 4)) | AEs leading to discontinuation of the study drug (80 mg (n = 4)) | Drug-related AEs leading to discontinuation of the study drug (80 mg (n = 4)) | Drug-related grade ≥3 AEs (80 mg (n = 4)) | Drug-related serious AEs (80 mg (n = 4)) | Serious AE: Acute cholangitis (80 mg (n = 4)) | Serious AE: Bronchopneumonia (80 mg (n = 4)) | Serious AE: Sepsis (80 mg (n = 4)) | Serious AE: Subdural hematoma (80 mg (n = 4)) | Serious AEs (80 mg (n = 4)) | Drug-related grade ≥3 AEs (120 mg (n = 4))
1 n: AE resulting in permanent discontinuation: pneumonia (40 mg/d) | AE resulting in permanent discontinuation: subdural hematoma (80 mg/d) | DLT: grade 3 tumor lysis syndrome (120 mg/d) | AE resulting in permanent discontinuation: elevated blood creatine phosphokinase (200 mg/d) | AE resulting in permanent discontinuation: delirium (200 mg/d, not considered drug-related) | AE resulting in permanent discontinuation: elevated lactate dehydrogenase (300 mg/d) | AE resulting in permanent discontinuation: pneumonia (300 mg/d)
2 (50%) n (%): Grade ≥3 AEs (40 mg (n = 4)) | Grade ≥3 AEs (80 mg (n = 4)) | Grade ≥3 AEs (120 mg (n = 4))
3 (75%) n (%): Drug-related AE (40 mg (n = 4)) | Drug-related AE (80 mg (n = 4))
4 (44.4%) n (%): Drug-related grade ≥3 AEs (200 mg (n = 9))
9 (100%) n (%): Any AE (200 mg (n = 9)) | Drug-related AE (200 mg (n = 9))
7 (77.8%) n (%): Grade ≥3 AEs (200 mg (n = 9))
1 (100%) n (%): Any AE (20 mg (n = 1)) | Drug-related AE (20 mg (n = 1)) | Grade ≥3 AEs (20 mg (n = 1))
5 (20.8%) n (%): Hypertension (Grade 1-2, N = 24) | Renal impairment (Grade 1-2, N = 24)
2 (100%) n (%): AEs leading to discontinuation of the study drug (300 mg (n = 2)) | Any AE (300 mg (n = 2)) | Drug-related AE (300 mg (n = 2)) | Drug-related AEs leading to discontinuation of the study drug (300 mg (n = 2)) | Drug-related grade ≥3 AEs (300 mg (n = 2)) | Grade ≥3 AEs (300 mg (n = 2))
2 (22.2%) n (%): AEs leading to discontinuation of the study drug (200 mg (n = 9)) | Drug-related serious AEs (200 mg (n = 9))
2 (8.3%) n (%): Dysesthesia (Grade 1-2, N = 24) | Dysgeusia (Grade 1-2, N = 24) | Elevated ALT (Grade 1-2, N = 24) | Elevated AST (Grade 1-2, N = 24) | Epistaxis (Grade 1-2, N = 24) | Febrile neutropenia (Grade 1-2, N = 24) | Hematoma (Grade 1-2, N = 24) | Hypokalemia (Grade 1-2, N = 24) | Hypotension (Grade 1-2, N = 24) | Hypoxia (Grade 1-2, N = 24) | Insomnia (Grade 1-2, N = 24)
2 n: DLTs: grade 3 elevated blood lactate dehydrogenase, amylase, blood creatine phosphokinase levels, and syncope (300 mg/d)
8.3%: patients with a dose decrease (2 patients)
7 (29.2%) n (%): Elevated blood lactate dehydrogenase (Grade 1-2, N = 24) | Pyrexia (Grade 1-2, N = 24)
4 (16.7%) n (%): Constipation (Grade 1-2, N = 24) | Corneal erosion (Grade 1-2, N = 24) | Headache (Grade 1-2, N = 24) | Nausea (Grade 1-2, N = 24)
29.2%: patients with dose interruptions (7 patients)
